# Reference: ChEMBL document CHEMBL1125652, “Kynurenic acid derivatives. Structure-activity relationships for excitatory amino acid antagonism and identification of potent and selective antagonists at the glycine site on the N-methyl-D-aspartate receptor” (J Med Chem, 1991)
# pIC50: −log10 of the molar value. Activity calls are given as the source filed them. The calls are words filed in the database; no cut-off is given here.
# Legend:
# [1] = target: T1, Glutamate receptor ionotropic, kainate (Rattus norvegicus) (UniProt P22756+Q01812+P42260+P42264+Q63273); test: Apparent dissociation constant of [3H]kainate from Ionotropic glutamate receptor ionotropic kainate was determined in rat cortical slice preparation
# Outline: (§1)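 Rat cortical slice preparation; test compound antagonism of depolarizations evoked by agonists N-methyl-D-aspartic acid, quisqualic acid or kainic acid, expressed as apparent Kb.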
# [2] = target: T2, Glutamate receptor ionotropic, AMPA (Rattus norvegicus) (UniProt P19491+P19492+P19493+P19490); test: Apparent dissociation constant of [3H]AMPA from quisqualate receptor of rat cortical slices; format: protein-complex assay; outline: as §1
# [3] = target: T3, Glutamate NMDA receptor (Rattus norvegicus) (UniProt P35439+Q00959+Q00960+Q00961+Q62645+Q8VHN2+Q9R1M7); test: Apparent dissociation constant of [3H]-glycine from N-methyl-D-aspartate glutamate receptor in rat cortical slice preparation at 100 uM; Inactive; outline: as §1
# [4] = target: T3, Glutamate NMDA receptor (Rattus norvegicus); test: Apparent dissociation constant of [3H]glycine from N-methyl-D-aspartate glutamate receptor in rat cortical slice preparation expressed as log values.; outline: as §1
# Glutamate NMDA receptor [5] = test: Inhibition of [3H]glycine binding to glycine site of N-methyl-D-aspartate glutamate receptor in rat cortical membranes; format: cell membranes, Membrane
# Glutamate NMDA receptor [6] = test: Inhibition of [3H]glycine binding to N-methyl-D-aspartate glutamate receptor of rat cortical membranes; format: cell membranes, Membrane
# Outline: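 [3H]Glycine radioligand binding to rat cortical membranes. IC50 is the concentration inhibiting 50% of specific binding, taken from at least two experiments and given as the mean of two to four determinations (geometric mean).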
# [7] = target: T2, Glutamate receptor ionotropic, AMPA (Rattus norvegicus); test: Apparent dissociation constant of [3H]AMPA from Quisqualate receptor was determined in rat cortical slice preparation at 100 uM; Inactive; outline: as §1
# [8] = target: Glutamate receptor ionotropic, AMPA (Rattus norvegicus, UniProt P19490+P19491+P19492+P19493); test: Inhibition of [3H]-AMPA binding to AMPA receptor of rat cortical membrane
# [9] = target: Glutamate receptor ionotropic, kainate; test: Inhibition of [3H]-kainic acid binding to kainate receptor of rat cortical membrane
# [10] = target: T1, Glutamate receptor ionotropic, kainate (Rattus norvegicus); test: Apparent dissociation constant of [3H]kainate from ionotropic glutamate receptor kainate of rat cortical slice at 100 uM; Inactive; format: protein-complex assay; outline: as §1
# Glutamate NMDA receptor [11] = test: Inhibition of [3H]-glutamate binding to N-methyl-D-aspartate glutamate receptor of rat cortical membranes; format: cell membranes, Membrane
# [12] = target: T3, Glutamate NMDA receptor (Rattus norvegicus); test: Apparent dissociation constant of [3H]glycine from N-methyl-D-aspartate glutamate receptor of rat cortical slices; format: protein-complex assay
# Outline: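 Antagonism of NMDA-induced depolarizations in a rat cortical slice preparation, where endogenous glycine is present at supersaturating levels. Apparent Kb was obtained from dose ratios, with a dose ratio under 2 at a stated concentration reported as ">". Kb values are means of at least three experiments.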
# [13] = target: T1, Glutamate receptor ionotropic, kainate (Rattus norvegicus); test: Apparent dissociation constant for [3H]kainate from Ionotropic glutamate receptor kainate of rat cortical slices; format: protein-complex assay
# Outline: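 Functional antagonism of kainate-induced depolarizations in rat cortical slices. Apparent Kb was obtained from dose ratios, with a dose ratio under 2 at a stated concentration reported as ">". Kb values are means of at least three experiments.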
# [14] = target: T3, Glutamate NMDA receptor (Rattus norvegicus); test: Apparent dissociation constant of [3H]-glycine from N-methyl-D-aspartate glutamate receptor in rat cortical slice at 30 uM; Inactive; outline: as §1
# [15] = target: T2, Glutamate receptor ionotropic, AMPA (Rattus norvegicus); test: Apparent dissociation constant of [3H]-AMPA from Quisqualate receptor of rat cortical slice at 30 uM; Inactive; format: protein-complex assay; outline: as §1
SMILES,Kb [1] [µM],-Log 1/Kb [4],pIC50 (Glutamate NMDA receptor [5]),also measured
CCc1ccc2nc(C(=O)O)cc(O)c2c1,> 100,–,–,Kb [2]: > 100 µM; Kb [3]: inactive
Cc1cc(C)c2c(O)cc(C(=O)O)nc2c1,–,5.16,6.27,–
O=C(O)c1cc(O)c2c(Cl)c(Cl)c(Cl)cc2n1,14,–,5.62,–
O=C(O)c1cc(O)c2c(Br)cccc2n1,–,4.7,–,–
O=[N+]([O-])c1ccc2nc(O)c(O)nc2c1,4.6,–,5.08,–
O=C(O)c1cc(O)c2cc(I)ccc2n1,37,–,–,Kb [2]: 56 µM
O=c1[nH]c2cc([N+](=O)[O-])c([N+](=O)[O-])cc2[nH]c1=O [DNQX],–,–,–,pIC50 (Glutamate NMDA receptor [6]): 5.35
Cc1cc2c(cc1C)n(C)c(=O)c(=O)n2C,–,–,< 4.00,–
O=C(O)c1cc(O)c2c([N+](=O)[O-])cc([N+](=O)[O-])cc2n1,–,–,< 4.00,–
O=C(O)c1cc(O)c2c(C(F)(F)F)cccc2n1,–,4.46,–,–
CCc1cc(Cl)cc2nc(C(=O)O)cc(O)c12,–,6,6.59,–
O=C(O)c1cc(O)c2c(Br)cc(Br)cc2n1,–,5.8,7.07,–
O=C(O)c1cc(O)c2cc([N+](=O)[O-])ccc2n1,49,–,–,Kb [2]: 52 µM; Kb [3]: inactive
O=C(O)C(=O)Nc1cc(Cl)cc(Cl)c1,–,–,5.17,Kb [7]: inactive
"Oc1nc2cc(Cl)c(Cl)cc2nc1O [2,3-DIHYDROXY-6,7-DICHLOROQUINOXALINE]",9,–,5.51,–
Cc1ccc2nc(C(=O)O)cc(O)c2c1,59,–,–,Kb [2]: 66 µM; Kb [3]: inactive
O=C(O)c1cc(=O)c2ccccc2[nH]1 [TRANSTORINE],89,–,–,pIC50 [8]: 4.00; pIC50 [9]: < 3.00
CCc1cc(Br)cc2nc(C(=O)O)cc(O)c12,–,5.75,7.18,–
O=C(O)c1nc2cc(Cl)ccc2[nH]1,–,–,5.25,–
COc1cc(C(=O)O)nc2cc(Cl)cc(Cl)c12,–,–,4.00,Kb [10]: inactive; Kb [7]: inactive; Kb [3]: inactive
CCCCc1cccc2nc(C(=O)O)cc(O)c12,–,3.31,< 4.00,–
O=C(O)c1cc(O)c2cc(F)ccc2n1,55,–,–,Kb [2]: 48 µM
O=C(O)c1cc(O)c2cc(Br)ccc2n1,30,–,–,Kb [2]: 28 µM
Cc1cc(I)cc2nc(C(=O)O)cc(O)c12,–,5.05,5.92,–

SMILES,Kb [1] [µM],-Log 1/Kb [4],pIC50 (Glutamate NMDA receptor [5]),also measured
O=C(O)c1cc(O)c2c(Cl)cc(I)cc2n1,–,5,6.19,–
Cc1cc2nc(O)c(O)nc2cc1C,27,–,–,–
O=C(O)c1cc(O)c2ccc(I)cc2n1,–,4.33,5.44,–
O=C(O)c1cc(O)c2ccc(C(F)(F)F)cc2n1,–,3.52,–,–
Oc1nc2cc(Cl)cc(Cl)c2nc1O,22,–,5.47,–
CCc1cccc2nc(C(=O)O)cc(O)c12,–,5.26,5.32,–
CC(C)c1ccc2c(O)cc(C(=O)O)nc2c1,–,–,< 4.00,–
Oc1nc2cccc(Cl)c2nc1O,> 100,–,4.25,–
CCc1ccc2c(O)cc(C(=O)O)nc2c1,–,3.82,< 4.00,–
COc1ccc2nc(C(=O)O)cc(O)c2c1,32,–,–,Kb [2]: 87 µM; Kb [3]: inactive
CCc1cc(Br)c2c(O)cc(C(=O)O)nc2c1,–,4.72,5.49,–
Cc1cc(I)c2c(O)cc(C(=O)O)nc2c1,–,6,6.57,–
O=C(O)c1cc(O)c2cccc(Cl)c2n1,–,–,< 4.00,Kb [10]: inactive; Kb [7]: inactive; Kb [3]: inactive
O=C(O)c1cc(O)c2ccc(F)cc2n1,–,4.5,–,–
O=C(O)c1cc(O)c2c(Cl)cc(Cl)cc2n1,> 30,–,6.70,pIC50 [9]: < 3.52; pIC50 (Glutamate NMDA receptor [11]): < 4.00
O=C(O)c1cc(O)c2c(I)cc(Cl)cc2n1,–,6.4,7.49,–
Cc1cc2[nH]c(=O)c(=O)n(C)c2cc1C,47,–,5.18,–
COc1nc2cc(C)c(C)cc2nc1OC,–,–,< 4.00,–
O=C(O)c1cc(O)c2cc(Cl)ccc2n1,19,–,< 4.00,pIC50 [8]: 4.39; pIC50 [9]: < 3.52; pIC50 (Glutamate NMDA receptor [11]): < 3.52
O=C(O)c1cc(O)c2c(C(F)(F)F)cc(C(F)(F)F)cc2n1,–,–,< 4.00,–
Cc1cccc2nc(C(=O)O)cc(O)c12,–,4.68,5.68,–
Cc1cc(Br)cc2nc(C(=O)O)cc(O)c12,–,5.58,5.96,–
Oc1nc2ccccc2nc1O,> 100,–,4.41,–
CCCc1ccc2c(O)cc(C(=O)O)nc2c1,–,–,< 4.00,–

SMILES,Kb [1] [µM],-Log 1/Kb [4],pIC50 (Glutamate NMDA receptor [5]),also measured
CCCc1cccc2nc(C(=O)O)cc(O)c12,–,3.4,–,–
O=C(O)c1cc(O)c2cc(C(F)(F)F)ccc2n1,> 100,–,–,Kb [2]: > 100 µM; Kb [3]: inactive
C=Cc1ccc2c(O)cc(C(=O)O)nc2c1,–,3.58,< 4.00,–
Oc1nc2ccc(Cl)cc2nc1O,26,–,–,–
C=Cc1cccc2nc(C(=O)O)cc(O)c12,–,–,< 4.00,–
O=C(O)c1cc(O)c2ccc(Cl)cc2n1 [7-CHLOROKYNURENIC ACID],50,5.15,6.25,pIC50 [8]: 3.82; pIC50 [9]: < 3.00; pIC50 (Glutamate NMDA receptor [11]): 3.77
Cc1cc(Br)c2c(O)cc(C(=O)O)nc2c1,–,5.68,6.09,–
O=C(O)c1cc(O)c2c(I)cccc2n1,–,5.12,6.20,–
O=c1[nH]c2ccc(Cl)cc2[nH]c1=O,–,–,5.08,–
Cn1c(C(=O)O)cc(=O)c2c(Cl)cc(Cl)cc21,–,–,< 4.00,Kb [10]: inactive; Kb [7]: inactive; Kb [3]: inactive
O=C(O)c1cc(O)c2c(F)cccc2n1,–,4.39,–,–
CCCCc1ccc2c(O)cc(C(=O)O)nc2c1,–,–,< 4.00,–
CSc1ccc2nc(C(=O)O)cc(O)c2c1,43,–,–,Kb [2]: 56 µM
O=C(O)c1cc(O)c2ccc([N+](=O)[O-])cc2n1,–,4.11,–,–
O=[N+]([O-])c1cc2nc(O)c(O)nc2cc1[N+](=O)[O-],–,–,–,Kb [12]: 5.3 µM; Kb [13]: 1.29 µM
CSc1ccc2c(O)cc(C(=O)O)nc2c1,–,2.67,–,–
O=C(O)CNc1cc(Cl)cc(Cl)c1,–,–,4.31,Kb [7]: inactive
COc1ccc2c(O)cc(C(=O)O)nc2c1,–,–,< 4.00,–
COc1nc2cc(C)c(C)cc2nc1O,86,–,< 4.00,Kb [14]: inactive; Kb [15]: inactive
O=C(O)c1cc(O)c2c(Cl)cccc2n1,> 100,4.43,5.28,–
Cc1ccc2c(O)cc(C(=O)O)nc2c1,–,4.47,5.74,–
O=C(O)c1cc(O)c2ccc(Br)cc2n1,–,5.1,6.07,–
CCc1cc(Cl)c2c(O)cc(C(=O)O)nc2c1,–,4.42,5.31,–
Cc1cc2[nH]c(=O)c(=O)[nH]c2cc1C,–,–,5.64,–
